# Where a name gives a salt, the structure may show the parent alone.
# How the values were obtained:
# [1] = tested on: Plasmodium falciparum; test: Antimalarial activity against multidrug-resistant Plasmodium falciparum K1 by [3H]hypoxanthine uptake; assay type: functional, organism-based
# How it was run: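 P. falciparum K1 kept in continuous culture; in vitro microculture radioisotope method. IC50 taken as the concentration giving 50% reduction in parasite growth, read as uptake of [3H]hypoxanthine. Dihydroartemisinin as positive control.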
# [2] = tested on: Mycobacterium tuberculosis; test: Antimycobacterial activity against Mycobacterium tuberculosis H37Ra by microplate alamar blue assay; assay type: functional
# How it was run: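 M. tuberculosis H37Ra tested by microplate Alamar Blue assay, value reported as MIC. Isoniazid and kanamycin sulfate as reference compounds.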
# [3] = tested on: KB; test: Cytotoxicity against human KB cells by colorimetric method; assay type: functional, cell-based
# [4] = Cytotoxicity against human BC1 cells by colorimetric method; assay type: functional, cell-based
# How it was run: (§1)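 Colorimetric cytotoxicity assay following Skehan and co-workers. Cells: BC-1 (human breast cancer) and NCI-H187 (human small cell lung cancer). IC50 values reported in μM. Ellipticine served as the standard positive control.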
# [5] = tested on: NCI-H187; test: Cytotoxicity against human NCI-H187 cells by colorimetric method; assay type: functional, cell-based; how it was run: as §1
Structure (SMILES),IC50 [1] [µM],MIC [2] [µM],IC50 [3] [µM],IC50 [4] [µM],IC50 [5] [µM]
C[C@H]1[C@@H](O)O[C@@H]2O[C@@]3(C)CC[C@H]4[C@H](C)CC[C@@H]1[C@@]24OO3 [ARTENIMOL],0.004,,,,
NC[C@H]1O[C@H](O[C@H]2[C@H](O)[C@@H](O[C@H]3O[C@H](CO)[C@@H](O)[C@H](N)[C@H]3O)[C@H](N)C[C@@H]2N)[C@H](O)[C@@H](O)[C@@H]1O [KANAMYCIN SULFATE],,3.43,,,
Cc1c2ccncc2c(C)c2c1[nH]c1ccccc12 [ELLIPTECINE],,,5.41,5.93,1.59
CCCCC/C=C/C(O)C(O)/C=C/c1c(CC(O)C(C)(C)O)ccc(O)c1CO (stereo unspecified),> 49,245,> 49,> 49,> 49
O=C1c2c(O)cccc2[C@H](O)[C@H](O)[C@H]1O,> 95.2,952,> 95.2,> 95.2,56.6
C/C=C(\C)C(=O)C(C)C(O)C(C)C(=O)O[C@H]1C=COC=C2C[C@@]3(SC)C(=O)N4[C@H]5C(=CC=C[C@@H]5O)[C@@H](O)[C@@]4(SC)C(=O)N3[C@@H]21 (stereo partly specified),> 30.9,155,> 30.9,29.2,22.9
CS[C@@]12CC3=CC=C[C@H](O)[C@H]3N1C(=O)[C@]1(SC)CC3=COC=C[C@H](O)[C@H]3N1C2=O,> 46,7.14,> 46,> 46,> 46
CC(O)CCC/C=C/C(O)C(O)/C=C/c1c(CC(O)C(C)(C)O)ccc(O)c1C=O (stereo unspecified),> 47.3,474,> 47.3,> 47.3,> 47.3
C/C=C/C(C=O)=C\C=C\C(O)C(O)[C@@H]1O[C@H]1CO (relative stereo),> 78.7,> 787,> 78.7,> 78.7,> 78.7
CCCC(=O)CC/C=C/[C@H](O)[C@@H]1O[C@H]1CO,> 30.3,> 303,> 30.3,> 30.3,> 30.3
C/C=C(\C)C(=O)C(C)C(O)C(C)C(=O)O[C@H]1C=COC=C2C[C@@]3(SC)C(=O)N4c5c(O)cccc5[C@@H](O)[C@@]4(SC)C(=O)N3[C@@H]21 (stereo partly specified),2.95,1.24,> 31,> 31,20.3
NNC(=O)c1ccncc1 [ISONIAZID],,0.29,,,

# — ChEMBL document CHEMBL1158073, “Bioactive compounds from the seed fungus Menisporopsis theobromae BCC 3975” (J Nat Prod, 2006)
